ChEMBL document CHEMBL1121446, “Quantitative structure-pharmacokinetic relationships derived on antibacterial sulfonamides in rats and its comparison to quantitative structure-activity relationships” (J Med Chem, 1980)

Tests used:
[1] = species: Rattus norvegicus; assay: Apparent volume of distribution was determined in rat; type: ADME, organism-based; details: in vivo
Method in brief: (§1)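 Male Sprague-Dawley rats received the SA sodium salt, 50 mg/kg, into the tail vein within 1 min. Tail-artery blood was sampled over time and plasma separated by centrifugation. Unmetabolized and total SA were assayed by modified Bratton-Marshall before and after hydrolysis of N4 metabolites. ke (or kC,U for unchanged drug) was obtained by computer fitting to a one-compartment model. Vc = dose / extrapolated initial plasma concentration.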

[2] = Overall elimination rate in rat; type: ADME, organism-based; details: in vivo, read-out: ke (converted); method in brief: as §1
[3] = Acid dissociation constant; type: ADME
Method in brief: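 pKa of the sulfapyridine acidic NH measured spectrophotometrically.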

[4] = Total clearance from the body in rat; type: ADME, organism-based; details: in vivo, read-out: ClT
[5] = species: Rattus norvegicus; assay: Affinity for protein binding expressed as association constant in fresh rat serum; type: ADME, organism-based
Method in brief: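 Sulfapyridines added to freshly prepared rat serum at 100-600 µmol/L in 100 µmol/L steps. Samples ultracentrifuged 10 h at 45000 rpm (g = 150000), 37 °C. Unbound drug in the top protein-free layer measured photometrically by Bratton-Marshall. Total drug measured before centrifugation, with controls correcting for sedimentation of unbound drug. Bound = total − free; Kassoc from a Scatchard plot.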

[6] = Half life in rat; type: ADME, organism-based; details: in vivo; method in brief: as §1
[7] = Renal clearance from the body in rat; type: ADME, organism-based, Kidney; details: in vivo, read-out: CL_renal
Method in brief: (§2)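 Drug solutions were infused into rats at 1.9 mL/h, with plasma and urine concentrations measured simultaneously over time. Clearance = urine concentration × urine volume per minute / plasma concentration. Inulin and PAH clearances were also determined. Urine pH was set with NH4Cl (pH 5-6) or NaHCO3 (pH 7.8), compared with normal pH 6.8.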

[8] = First order rate of elimination of unchanged drug in rat; type: ADME, organism-based; details: in vivo, read-out: kC,U (converted); method in brief: as §1
[9] = species: Rattus norvegicus; assay: Metabolic clearance from the body in rat; type: ADME, organism-based; details: in vivo
Method in brief: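 Metabolic clearance calculated as total clearance minus renal clearance. Plasma levels were measured before and after hydrolysis of N4-acetyl metabolites.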

[10] = Renal clearance from the body; type: ADME, organism-based, Kidney; details: in vivo; read-out: CL_renal; method in brief: as §2
[11] = Half life was determined; type: ADME; details: rat

Compound | Vc [1] [mL] | k el [2] [s⁻¹] | pKa [3] | clearance [4] [mL/min] | K ass [5] | half-life [6] [h] | CL renal [7] [mL/min] | k el [8] [s⁻¹] | ClM [9] [mL/min] | CL renal [10] [mL/min] | half-life [11] [h]
Cc1ccnc(NS(=O)(=O)c2ccc(N)cc2)c1 | 142.8 | 0.000161 | 9.01 | 1.38 | 6606 l M-1 | 1.19 | – | – | – | – | –
Cc1cc(C)nc(NS(=O)(=O)c2ccc(N)cc2)c1 | 183 | 0.00016 | 9.54 | 1.76 | 5495 l M-1 | 1.2 | 1.28 | 0.000117 | 0.48 | – | –
Nc1ccc(S(=O)(=O)Nc2ncc(Br)cc2Br)cc1 | 90.3 | 8.89e-06 | 5.78 | 0.048 | 13800 l M-1 | 21.6 | – | 5.56e-06 | 0.02 | 0.03 | –
Nc1ccc(S(=O)(=O)Nc2ccc(Br)cn2)cc1 | 247.1 | 7.78e-06 | 6.98 | 0.116 | – | 24.8 | 0.04 | 2.78e-06 | 0.07 | – | –
Cc1ccc(NS(=O)(=O)c2ccc(N)cc2)nc1 | 234 | 8.17e-05 | 8.95 | 1.15 | 9183 l M-1 | 2.36 | – | – | – | – | –
N#Cc1cccnc1NS(=O)(=O)c1ccc(N)cc1 | 96.7 | 0.000133 | 5.25 | 0.77 | 1820 l M-1 | 1.44 | – | – | – | – | –
Cc1cccnc1NS(=O)(=O)c1ccc(N)cc1 | 131 | 0.000149 | 8.74 | 1.17 | 1622 l M-1 | 1.29 | – | – | – | – | –
CN(C)c1ccc(NS(=O)(=O)c2ccc(N)cc2)nc1 | 111.2 | 9.25e-05 | 9.21 | 0.62 | 8511 l M-1 | 2.08 | 0.43 | 6.39e-05 | 0.19 | – | –
Cc1cc(Br)cnc1NS(=O)(=O)c1ccc(N)cc1 | 142.6 | 2.36e-05 | 7.19 | 0.2 | 5888 l M-1 | 8.15 | – | – | – | – | –
Nc1ccc(S(=O)(=O)Nc2ncccc2Cl)cc1 | 147.5 | 2.22e-05 | 6.8 | 0.2 | 13441 l M-1 | 8.66 | – | – | – | – | –

The remaining lines, values ahead:

Vc [1] [mL] | k el [2] [s⁻¹] | pKa [3] | clearance [4] [mL/min] | K ass [5] | half-life [6] [h] | CL renal [7] [mL/min] | k el [8] [s⁻¹] | ClM [9] [mL/min] | CL renal [10] [mL/min] | half-life [11] [h] | Compound
99.2 | 8.89e-06 | 5.98 | 0.05 | 12706 l M-1 | 21.6 | 0.05 | 8.33e-06 | 0.03 | – | – | Nc1ccc(S(=O)(=O)Nc2ncc(Cl)cc2Cl)cc1
168.6 | 0.000102 | 9.2 | 1.04 | 5129 l M-1 | – | – | – | – | – | 1.88 | Cc1cccc(NS(=O)(=O)c2ccc(N)cc2)n1
185.5 | 8.89e-06 | 7.04 | 0.099 | 25703 l M-1 | 21.6 | 0.06 | 5.56e-06 | 0.04 | – | – | Nc1ccc(S(=O)(=O)Nc2ccc(Cl)cn2)cc1
89.7 | 8.83e-05 | 5.35 | 0.47 | 10965 l M-1 | 2.18 | – | – | – | – | – | Cc1cnc(NS(=O)(=O)c2ccc(N)cc2)c(C#N)c1
100.3 | 0.000151 | 8.07 | 0.91 | 2399 l M-1 | 1.27 | – | – | – | – | – | COc1cccnc1NS(=O)(=O)c1ccc(N)cc1
192.8 | 1.17e-05 | 5.56 | 0.135 | 20417 l M-1 | 16.5 | – | – | – | – | – | Nc1ccc(S(=O)(=O)Nc2ccc([N+](=O)[O-])cn2)cc1
98.3 | 0.000138 | 8.2 | 0.81 | 4169 l M-1 | 1.4 | – | – | – | – | – | CCOc1cccnc1NS(=O)(=O)c1ccc(N)cc1
137.9 | 2.36e-05 | 7.26 | 0.195 | – | 8.15 | – | – | – | – | – | Cc1cc(Cl)cnc1NS(=O)(=O)c1ccc(N)cc1
229 | 0.000131 | 8.54 | 1.79 | 4592 l M-1 | 1.47 | 1.33 | 9.72e-05 | 0.46 | – | – | Nc1ccc(S(=O)(=O)Nc2ccccn2)cc1 [SULFAPYRIDINE]
